Laboratory results as given in paper PMC2231817 (The Journal of General Physiology, 2000).
Positions count from the first letter of the chain named. Read-outs that look alike come from different tables or passages of the source.

Key:
[1] = ref Marsh and Phil 1990; cited from earlier work
[2] = test system: rod and olfactory CNG channels; assay: Comparison of DAG analogues on cloned CNG channels; type: biochemical; details: data not shown
[3] = biological target: T1, bovine rod CNG channel (CNG1, α homomultimer) (Bos taurus, UniProt Q00194); type: biochemical
T1 sequence (Q00194 1-690): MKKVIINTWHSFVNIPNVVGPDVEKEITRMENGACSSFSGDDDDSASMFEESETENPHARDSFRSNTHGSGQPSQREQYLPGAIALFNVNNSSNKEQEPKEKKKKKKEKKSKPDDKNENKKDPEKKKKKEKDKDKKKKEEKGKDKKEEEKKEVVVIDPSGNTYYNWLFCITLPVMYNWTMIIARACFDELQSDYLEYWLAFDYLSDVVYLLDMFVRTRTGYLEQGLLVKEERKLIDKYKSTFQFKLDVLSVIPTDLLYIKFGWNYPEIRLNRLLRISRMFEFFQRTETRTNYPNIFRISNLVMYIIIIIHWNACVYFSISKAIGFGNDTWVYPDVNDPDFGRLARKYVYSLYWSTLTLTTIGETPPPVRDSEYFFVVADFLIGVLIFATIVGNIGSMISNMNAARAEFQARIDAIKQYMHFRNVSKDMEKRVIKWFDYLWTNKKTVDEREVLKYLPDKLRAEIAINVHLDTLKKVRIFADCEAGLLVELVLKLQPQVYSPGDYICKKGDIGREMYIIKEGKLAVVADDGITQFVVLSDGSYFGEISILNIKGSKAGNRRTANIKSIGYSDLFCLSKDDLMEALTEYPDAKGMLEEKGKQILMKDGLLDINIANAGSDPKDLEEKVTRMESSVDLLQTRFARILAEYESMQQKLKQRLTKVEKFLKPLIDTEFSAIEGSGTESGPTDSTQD

[4] = biological target: T2, rat olfactory CNG channel (CNG2, α homomultimer) (Rattus norvegicus, UniProt Q00195); type: biochemical
T2 sequence (Q00195 1-664): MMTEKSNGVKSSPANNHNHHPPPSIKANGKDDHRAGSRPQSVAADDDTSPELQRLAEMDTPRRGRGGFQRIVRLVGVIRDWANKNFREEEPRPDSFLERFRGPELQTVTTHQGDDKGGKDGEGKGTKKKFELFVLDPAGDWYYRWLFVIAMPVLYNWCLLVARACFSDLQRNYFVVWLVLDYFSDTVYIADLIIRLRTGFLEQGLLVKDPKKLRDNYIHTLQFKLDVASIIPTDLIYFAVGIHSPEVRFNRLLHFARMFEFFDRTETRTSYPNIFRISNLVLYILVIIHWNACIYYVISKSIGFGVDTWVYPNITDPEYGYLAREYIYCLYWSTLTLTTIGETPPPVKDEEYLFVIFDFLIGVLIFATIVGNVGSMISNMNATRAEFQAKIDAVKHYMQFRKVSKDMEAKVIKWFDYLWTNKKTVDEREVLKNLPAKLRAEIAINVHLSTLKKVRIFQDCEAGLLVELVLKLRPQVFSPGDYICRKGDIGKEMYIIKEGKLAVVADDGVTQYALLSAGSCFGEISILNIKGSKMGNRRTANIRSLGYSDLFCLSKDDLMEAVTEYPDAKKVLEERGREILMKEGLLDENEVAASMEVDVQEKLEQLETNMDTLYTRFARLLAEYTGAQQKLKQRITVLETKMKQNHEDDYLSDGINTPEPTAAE

[5] = biological target: T3, CHM 11 rod/olfactory chimeric CNG channel (Bos taurus / Rattus norvegicus, UniProt Q00194+Q00195); assay: DAG dose-response on chimera CHM11, inside-out patches from Xenopus oocytes; type: biochemical, bovine/rat; details: saturating 2 mM cGMP, five patches
T3 sequence (Q00194 1-690): T1 sequence (Q00194 1-690)
T3 sequence (Q00195 1-664): T2 sequence (Q00195 1-664)
How it was run: (§1)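 Chimera cRNA injected into Xenopus oocytes, held at 15°C overnight then 18°C for 1–10 d; vitelline membrane removed. […] 1,2-DiC8 from DMSO stock added stepwise to bath (0.05–48 μM; DMSO <1.2%). Leak-subtracted currents; Hill fit to averaged data, scaled to maximal inhibition.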

[6] = biological target: T4, CHM 13 rod/olfactory chimeric CNG channel (Bos taurus / Rattus norvegicus, UniProt Q00194+Q00195); assay: DAG dose-response on chimera CHM13, inside-out patches from Xenopus oocytes; type: biochemical, bovine/rat; details: saturating 2 mM cGMP, six patches
T4 sequence (Q00194 1-690): T1 sequence (Q00194 1-690)
T4 sequence (Q00195 1-664): T2 sequence (Q00195 1-664)
How it was run: as §1

[7] = biological target: T5, CHM 3 rod/olfactory chimeric CNG channel (Bos taurus / Rattus norvegicus, UniProt Q00194+Q00195); assay: DAG dose-response on chimera CHM3, inside-out patches from Xenopus oocytes; type: biochemical, bovine/rat; details: saturating 2 mM cGMP, 4 patches
T5 sequence (Q00194 with tags, fused parts or gaps): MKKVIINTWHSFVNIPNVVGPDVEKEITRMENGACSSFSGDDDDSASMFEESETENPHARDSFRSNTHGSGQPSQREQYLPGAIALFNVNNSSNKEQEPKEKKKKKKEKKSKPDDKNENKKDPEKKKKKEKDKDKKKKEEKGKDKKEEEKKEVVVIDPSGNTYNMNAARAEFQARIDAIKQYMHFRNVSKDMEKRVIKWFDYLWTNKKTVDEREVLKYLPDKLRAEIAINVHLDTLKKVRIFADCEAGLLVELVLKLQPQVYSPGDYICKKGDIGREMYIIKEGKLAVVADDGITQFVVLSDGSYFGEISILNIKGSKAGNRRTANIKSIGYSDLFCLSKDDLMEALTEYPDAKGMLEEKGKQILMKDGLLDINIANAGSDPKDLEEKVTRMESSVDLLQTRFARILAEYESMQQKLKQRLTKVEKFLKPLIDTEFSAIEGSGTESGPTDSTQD
T5 sequence (Q00195 147-381): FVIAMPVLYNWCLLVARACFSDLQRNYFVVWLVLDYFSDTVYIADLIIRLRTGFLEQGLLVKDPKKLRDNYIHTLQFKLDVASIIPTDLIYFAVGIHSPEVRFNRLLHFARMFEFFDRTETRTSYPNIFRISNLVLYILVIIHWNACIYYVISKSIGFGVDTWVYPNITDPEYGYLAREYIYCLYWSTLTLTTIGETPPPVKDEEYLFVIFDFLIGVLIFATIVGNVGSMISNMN
How it was run: as §1

[8] = biological target: T6, mutant rod CNG channel H468Q (H468Q and A483V), α homomultimer (Bos taurus, UniProt Q00194, A483V/H468Q); type: biochemical, bovine
T6 sequence (Q00194 1-690 H468Q/A483V): T1 sequence (Q00194 1-690) with H468Q, A483V

[9] = biological target: T7, mouse olfactory CNG channel (Mus musculus, UniProt Q62398); assay: Single-channel recording of olfactory channel with DAG; type: biochemical; details: +80 mV, saturating cGMP, with and without DAG
T7 sequence (Q62398 1-664): T2 sequence (Q00195 1-664) with P50S, Q69R, V77I, D115G, G118D, V297A, D611E, T661A, A662V
How it was run: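 Three to five continuous 1-s records per condition, filtered at 5 kHz and sampled at 25 kHz. Amplitude histograms from full records were fit with Gaussians to obtain mean single-channel current.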

[10] = test system: CNG channels; details: ref Fodor et al. 1997; cited from earlier work

Question: With CCCCCCCC(=O)OC[C@H](COP(=O)([O-])OCC[N+](C)(C)C)OC(=O)CCCCCCC [1,2-dioctanoyl phosphatidylcholine] as the molecule, how does the critical micelle concentration [1] read?
Answer: 270 µM

Question: For CCCCCCCC(=O)OCC(O)COC(=O)CCCCCCC [1,3-DiC8], which “effectiveness of inhibition relative to 1,2-DiC8” value [2] is on record?
Answer: just as effective as 1,2-DiC8

Question: For CCCCCCCC(=O)OC[C@H](CO)OC(=O)CCCCCCC [DAG, 1,2-dioctanoyl-sn-glycerol], which “factor of increase of cGMP K1/2” value ([3]; 0.5 μM DAG) is on record?
Answer: 3.2

Question: What about the “reduction in the maximal current with DAG” value ([3]; 0.5 μM DAG, cGMP dose-response) of the same molecule?
Answer: 29%

Question: What about the IC50 ([3]; IC50 for DAG inhibition, saturating 2 mM cGMP, 11 patches) of the same molecule?
Answer: 0.83 µM

Question: And the “Hill coefficient n of DAG inhibition” value ([3]; low cGMP (~30 μM), single patch)?
Answer: 1.3

Question: And the “DAG concentration completely suppressing cGMP-activated currents” value ([3]; saturating 2 mM cGMP)?
Answer: ~3 µM

Question: What about the “Hill coefficient n of DAG inhibition” value ([3]; saturating 2 mM cGMP) of the same molecule?
Answer: 1.7

Question: And the “INmax (maximal inhibition by DAG)” value ([3]; saturating 2 mM cGMP)?
Answer: 100%

Question: What about the “factor of increase of cGMP K1/2” value ([4]; 0.5 μM DAG) of the same molecule?
Answer: 2.2

Question: And the “reduction in the maximal current with DAG” value ([4]; 0.5 μM DAG, cGMP dose-response)?
Answer: 3%

Question: What about the “inhibition of cGMP-activated current by DAG” value ([4]; 0.5 μM DAG, saturating 100 μM cGMP) of the same molecule?
Answer: small effect

Question: And the “Hill coefficient n of DAG inhibition” value ([4]; low cGMP (1.5 μM), single patch)?
Answer: 1.4

Question: And the “Hill coefficient n of DAG inhibition” value ([4]; saturating 100 μM cGMP)?
Answer: 1.4

Question: And the “INmax (maximal inhibition by DAG)” value ([4]; saturating 100 μM cGMP)?
Answer: 31%

Question: What about the “suppression of cGMP-activated currents at high DAG” value ([4]; saturating (100 μM) cGMP, DAG as high as 12 μM) of the same molecule?
Answer: only partial suppression

Question: And the “difference between DAG IC50 of rod and olfactory channel” value ([4]; saturating cGMP, rod vs olfactory)?
Answer: approximately a fourfold difference

Question: And the “Hill coefficient n of DAG inhibition” value [5]?
Answer: 1.6

Question: And the “Hill coefficient n of DAG inhibition” value [6]?
Answer: 2.8

Question: And the “Hill coefficient n of DAG inhibition” value [7]?
Answer: 1.6

Question: And the IC50 [8]?
Answer: 0.33 µM

Question: And the “single-channel amplitude with DAG” value ([8]; +80 mV, saturating cGMP, with and without 0.25 μM DAG, patch with two channels)?
Answer: 2.1 pA

Question: And the “extent of inhibition by DAG” value ([8]; saturating cGMP)?
Answer: fully inhibited

Question: What about the “single-channel amplitude with DAG” value [9] of the same molecule?
Answer: 3.2 pA

Question: For Nc1nc2c(ncn2[C@@H]2O[C@@H]3COP(=O)(O)O[C@H]3[C@H]2O)c(=O)[nH]1 [cGMP], which EC50 ([4]; read-out: K1/2 for activation by cGMP, with 0.5 μM DAG, +100 mV, single patch) is on record?
Answer: 4 µM

Question: And the “Hill coefficient n of cGMP activation” value ([4]; with 0.5 μM DAG)?
Answer: 2.8

Question: What about the “Hill coefficient n of cGMP activation” value ([4]; without DAG) of the same molecule?
Answer: 2.8

Question: For CCCCNc1ccc(C(=O)OCCN(C)C)cc1 [tetracaine], which “Hill coefficient of inhibition” value [10] is on record?
Answer: ~1
